{
  "source": "ChEMBL document CHEMBL3580574",
  "about": "“Design, Synthesis, and Biological Evaluation of Hexacyclic Tetracyclines as Potent, Broad Spectrum Antibacterial Agents” (J Med Chem, 2015)",
  "type_in_all_cases": "functional",
  "key": {"[1]": {"tested_on": "Proteus mirabilis", "experiment": "Antibacterial activity against Proteus mirabilis 385 assessed as bacterial growth inhibition by susceptibility testing assay", "summary_of_the_method": "(§1)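 Broth microdilution MIC per CLSI in cation-adjusted Mueller Hinton broth, made fresh and held at 4 °C before testing. Medium supplemented with lysed horse blood where appropriate. Compound stocks prepared and serially diluted in sterile deionized water. Runs were accepted against QC ranges for comparator antibiotics and ATCC QC strains.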"}, "[2]": {"tested_on": "Burkholderia cenocepacia", "experiment": "Antibacterial activity against Burkholderia cenocepacia 240 assessed as bacterial growth inhibition by susceptibility testing assay", "summary_of_the_method": "(§2)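 Medium supplemented with lysed horse blood where appropriate. Compound stocks prepared and serially diluted in sterile deionized water. Runs were accepted against QC ranges for comparator antibiotics and ATCC QC strains.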"}, "[3]": {"tested_on": "Pseudomonas aeruginosa", "experiment": "Antibacterial activity against Pseudomonas aeruginosa 1145 infected in immunocompetent BALB/c mouse lung infection model assessed as log reduction in colony forming units at 40 mg/kg, iv bid administered at 2 hrs and 12 hrs post-infection measured 24 hrs post-drug treatment", "summary_of_the_method": "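Female BALB/c mice (18−20 g) received intranasal inoculum under light anesthesia. IV treatment at 2 and 12 h postinfection, six mice per group per dose. An untreated group was harvested at 2 h. Lungs were taken 24 h after treatment start, weighed, homogenized, diluted and plated on MacConkey medium overnight at 37 °C, 5% CO2. Read-out: CFU per gram lung.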"}, "[4]": {"tested_on": "Staphylococcus aureus", "experiment": "Antibacterial activity against methicillin-resistant, tet(M) tetracycline-resistant Staphylococcus aureus 161 assessed as bacterial growth inhibition by susceptibility testing assay", "summary_of_the_method": "(§3)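 Broth microdilution MIC per CLSI in 96-well plates; compound stocks prepared and serially diluted in sterile deionized water; cation-adjusted Mueller Hinton broth prepared fresh and held at 4 °C before testing, supplemented with lysed horse blood as appropriate; runs accepted when comparator antibiotics fell within QC ranges for appropriate ATCC quality control strains.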"}, "[5]": {"tested_on": "Pseudomonas aeruginosa", "experiment": "Antibacterial activity against Pseudomonas aeruginosa 694 assessed as bacterial growth inhibition by susceptibility testing assay", "summary_of_the_method": "as §1"}, "[6]": {"tested_on": "Staphylococcus aureus", "experiment": "Antibacterial activity against tet(K) tetracycline-resistant Staphylococcus aureus 158 assessed as bacterial growth inhibition by susceptibility testing assay"}, "[7]": {"tested_on": "Pseudomonas aeruginosa", "experiment": "Antibacterial activity against Pseudomonas aeruginosa 555 BAA-47 assessed as bacterial growth inhibition by susceptibility testing assay", "summary_of_the_method": "as §1"}, "[8]": {"tested_on": "Enterococcus faecium", "experiment": "Antibacterial activity against tet(M) tetracycline-resistant Enterococcus faecium 404 assessed as bacterial growth inhibition by susceptibility testing assay"}, "[9]": {"tested_on": "Streptococcus pneumoniae", "experiment": "Antibacterial activity against tet(M) tetracycline-resistant Streptococcus pneumoniae 160 assessed as bacterial growth inhibition by susceptibility testing assay"}, "[10]": {"tested_on": "Pseudomonas aeruginosa", "experiment": "Ratio of tetracycline IC50 to compound IC50 for antitranslational activity in Pseudomonas aeruginosa 555 BAA-47 by in vitro coupled transcription/translation assay"}, "[11]": {"tested_on": "Pseudomonas aeruginosa", "experiment": "Antibacterial activity against Pseudomonas aeruginosa 1145 assessed as bacterial growth inhibition by susceptibility testing assay", "summary_of_the_method": "as §3"}, "[12]": {"tested_on": "Escherichia coli", "experiment": "Antibacterial activity against tet(A) tetracycline-resistant Escherichia coli 155 assessed as bacterial growth inhibition by susceptibility testing assay", "summary_of_the_method": "as §3"}, "[13]": {"tested_on": "Staphylococcus aureus", "experiment": "Antibacterial activity against Staphylococcus aureus 101 ATCC 29213 assessed as bacterial growth inhibition by susceptibility testing assay", "summary_of_the_method": "as §1"}, "[14]": {"tested_on": "Stenotrophomonas maltophilia", "experiment": "Antibacterial activity against Stenotrophomonas maltophilia 256 assessed as bacterial growth inhibition by susceptibility testing assay", "summary_of_the_method": "as §2"}, "[15]": {"tested_on": "Acinetobacter baumannii", "experiment": "Antibacterial activity against tet(B) tetracycline-resistant Acinetobacter baumannii 250 assessed as bacterial growth inhibition by susceptibility testing assay", "summary_of_the_method": "as §3"}, "[16]": {"tested_on": "Enterococcus faecalis", "experiment": "Antibacterial activity against tet(M) tetracycline-resistant Enterococcus faecalis 327 assessed as bacterial growth inhibition by susceptibility testing assay", "summary_of_the_method": "as §3"}, "[17]": {"tested_on": "Enterobacter cloacae", "experiment": "Antibacterial activity against tet(A) tetracycline-resistant Enterobacter cloacae 603 assessed as bacterial growth inhibition by susceptibility testing assay", "summary_of_the_method": "as §3"}, "[18]": {"tested_on": "Escherichia coli", "experiment": "Antibacterial activity against Escherichia coli 107 ATCC 25922 assessed as bacterial growth inhibition by susceptibility testing assay", "summary_of_the_method": "as §1"}, "[19]": {"tested_on": "Klebsiella pneumoniae", "experiment": "Antibacterial activity against Klebsiella pneumoniae 457 harboring CTX-M-15 gene assessed as bacterial growth inhibition by susceptibility testing assay", "summary_of_the_method": "as §3"}, "[20]": {"tested_on": "Pseudomonas aeruginosa", "experiment": "Antitranslational activity in Pseudomonas aeruginosa 555 BAA-47 assessed as ribosomal inhibition by in vitro coupled transcription/translation assay", "summary_of_the_method": "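P. aeruginosa coupled transcription/translation reactions with a luciferase reporter, run 60 min at 37 °C. Reactions were stopped on ice for 5 min, then luciferase substrate was added and luminescence read. Percent luminescence was plotted against inhibitor concentration, and 50% inhibition versus untreated controls was taken as the IC50.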"}, "[21]": {"tested_on": "Pseudomonas aeruginosa", "experiment": "Antibacterial activity against Pseudomonas aeruginosa 694 infected in immunocompetent CD-1 mouse thigh infection model assessed as log reduction in colony forming units at 5 mg/kg, iv administered twice daily at 2 hrs and 12 hrs post-infection measured 24 hrs post-drug treatment (reference value: 1.8 log10CFU)", "summary_of_the_method": "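Thigh model: inoculum given intramuscularly into the right thigh on day 0. IV dosing with vehicle, test agent or comparator at 2 and 12 h postinfection. Untreated groups were harvested at 2 and 24 h. Thigh muscle was collected at 24 h postinfection, homogenized in PBS pH 7.4, diluted and plated on Brain Heart Infusion agar + 0.5% charcoal. Read-out: CFU per gram thigh.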"}},
  "data": [
    {"smiles": "CN(C)[C@@H]1C(O)=C(C(N)=O)C(=O)[C@@]2(O)C(O)=C3C(=O)c4c(O)c5c(c(F)c4C[C@H]3C[C@@H]12)[C@@H]1[C@@H](CCN1C)CN5", "note": "(stereo in doubt; 10c)", "values": [
      {"measurement": "MIC", "setting": "[1]", "value": 0.5, "unit": "µg/mL"},
      {"measurement": "MIC", "setting": "[2]", "value": 8, "unit": "µg/mL"},
      {"measurement": "log10CFU/g", "setting": "[3]", "value": 4},
      {"measurement": "MIC", "setting": "[4]", "value": 0.5, "unit": "µg/mL"},
      {"measurement": "MIC", "setting": "[5]", "value": 8, "unit": "µg/mL"},
      {"measurement": "MIC", "setting": "[6]", "value": 0.0625, "unit": "µg/mL"},
      {"measurement": "MIC", "setting": "[7]", "value": 4, "unit": "µg/mL"},
      {"measurement": "MIC", "setting": "[8]", "value": 0.0625, "unit": "µg/mL"},
      {"measurement": "MIC", "setting": "[9]", "value": "<=0.0156 ug ml-1"},
      {"measurement": "Ratio IC50", "setting": "[10]", "value": 10},
      {"measurement": "MIC", "setting": "[11]", "value": 4, "unit": "µg/mL"},
      {"measurement": "MIC", "setting": "[12]", "value": 0.5, "unit": "µg/mL"},
      {"measurement": "MIC", "setting": "[13]", "value": 0.25, "unit": "µg/mL"},
      {"measurement": "MIC", "setting": "[14]", "value": 1, "unit": "µg/mL"},
      {"measurement": "MIC", "setting": "[15]", "value": 2, "unit": "µg/mL"},
      {"measurement": "MIC", "setting": "[16]", "value": 0.125, "unit": "µg/mL"},
      {"measurement": "MIC", "setting": "[17]", "value": 0.5, "unit": "µg/mL"},
      {"measurement": "MIC", "setting": "[18]", "value": 0.0625, "unit": "µg/mL"},
      {"measurement": "MIC", "setting": "[19]", "value": 0.5, "unit": "µg/mL"},
      {"measurement": "IC50", "setting": "[20]", "value": 210, "unit": "nM"}
    ]},
    {"smiles": "C[C@H]1COc2c(N3CCN(C)CC3)c(F)cc3c(=O)c(C(=O)O)cn1c23.C[C@H]1COc2c(N3CCN(C)CC3)c(F)cc3c(=O)c(C(=O)O)cn1c23.O", "note": "[LEVOFLOXACIN]", "values": [
      {"measurement": "log10CFU/g", "setting": "[21]", "value": 4.5}
    ]}
  ]
}
